Assay [1] relates to Escherichia coli. Nature of the assay: Antibacterial activity against Escherichia coli ATCC 25922 assessed as inhibition zone after 18 hrs by disk diffusion method. The assay is classed as functional, organism-based. Summed up: (§1)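 Samples were prepared at 10 mg/mL in water, and 50 µL was applied to 8 mm paper disks. Disks were placed on Mueller-Hinton agar in 9 cm dishes, pre-inoculated with a suspension made from one colony in distilled water. Plates were incubated 18 h at 37 °C, then the inhibition zone was measured.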
(In agar diffusion tests the substance spreads into inoculated agar from a disc or well.)

In assay [2] the test system is Staphylococcus aureus. In words: Antibacterial activity against Staphylococcus aureus ATCC 25923 assessed as inhibition zone after 18 hrs by disk diffusion method. Type of assay: functional, organism-based. The method, boiled down:
as §1

For assay [3], the system named is Enterococcus faecalis. In words: Antibacterial activity against Enterococcus faecalis ATCC 29212 assessed as clear zone after 18 hrs by TLC bioautography. The assay is classed as functional, organism-based. Summed up: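 After the TLC run, the solvent was evaporated. Plates were overlaid with Mueller-Hinton agar seeded with bacteria in nutrient broth and incubated 18 h at 37 °C in a humidified chamber. They were then sprayed with p-iodonitrotetrazolium bromide (2 mg/mL) and incubated 2 h. Clear zones were scored as antibacterial activity.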

Assay [4] deals with Enterococcus faecalis. Nature of the assay: Antibacterial activity against Enterococcus faecalis ATCC 29212 assessed as inhibition zone after 18 hrs by disk diffusion method. Type of assay: functional, organism-based. Summed up:
as §1

For assay [5], the system named is Pseudomonas aeruginosa. In words: Antibacterial activity against Pseudomonas aeruginosa ATCC 27853 assessed as inhibition zone after 18 hrs by disk diffusion method. Type of assay: functional, organism-based. Summed up:
as §1

Assay [6] has as its system Staphylococcus aureus. In words: Antibacterial activity against Staphylococcus aureus assessed as growth inhibition by liquid microdilution assay. The assay is classed as functional. Summed up:
(§2)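 MIC was determined by liquid broth microdilution growth inhibition against standard strains.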
(In general: Broth dilution looks for growth in wells or tubes with falling amounts of substance.)

Assay [7] has as its system Escherichia coli. Nature of the assay: Antibacterial activity against Escherichia coli assessed as growth inhibition by liquid microdilution assay. Type of assay: functional. The method, boiled down:
as §2

Assay [8] concerns Pseudomonas aeruginosa. In words: Antibacterial activity against Pseudomonas aeruginosa as growth inhibition by liquid microdilution assay. Type of assay: functional. The method, boiled down:
as §2

Assay [9] relates to Enterococcus faecalis. In words: Antibacterial activity against Enterococcus faecalis assessed as growth inhibition by liquid microdilution assay. The assay is classed as functional. Summed up:
as §2

Here are results for eleven compounds from ChEMBL document CHEMBL1687891, “Triterpenoid saponins from Symplocos lancifolia” (2011).

In brackets after ≈: the same amount, converted by molar mass. Activity calls are given as the source filed them. No cut-off for these calls is given here.

The term MIC denotes the least concentration at which growth counts as inhibited.

Turning to `C[C@@H]1O[C@@H](O[C@H]2C(OC(=O)[C@]34CCC(C)(C)C[C@H]3C3=CC[C@@H]5[C@@]6(C)C[C@@H](O)[C@H](O[C@@H]7O[C@H](CO)[C@@H](O)[C@H](O)[C@H]7O)[C@@](C)(CO)[C@@H]6CC[C@@]5(C)[C@]3(C)CC4)O[C@H](CO)[C@@H](O)[C@@H]2O)[C@H](O)[C@H](O)[C@H]1O` (stereo partly drawn), the inhibition entry in assay [1], in assay [2], in [3], in assay [4] and in [5] was “Active” each time.
Turning to `C[C@@H]1O[C@@H](O[C@H]2[C@H](OC(=O)[C@]34CCC(C)(C)C[C@H]3C3=CC[C@@H]5[C@@]6(C)C[C@@H](O)[C@H](O[C@@H]7O[C@H](CO)[C@@H](O)[C@H](O)[C@H]7O)C(C)(C)[C@@H]6CC[C@@]5(C)[C@]3(C)CC4)O[C@H](CO)[C@@H](O)[C@@H]2O)[C@H](O)[C@H](O)[C@H]1O`, the inhibition entry in [1], in [2], in assay [3], in assay [4] and in assay [5] was “Active” in each case.
`C[C@H]1[C@H](C)CC[C@]2(C(=O)OC3O[C@H](CO)[C@@H](O)[C@H](O)[C@H]3O[C@@H]3O[C@@H](C)[C@H](O)[C@@H](O)[C@H]3O)CC[C@]3(C)C(=CC[C@@H]4[C@@]5(C)C[C@@H](O)[C@H](O[C@@H]6O[C@H](CO)[C@@H](O)[C@H](O)[C@H]6O)[C@@](C)(CO)[C@@H]5CC[C@]43C)[C@H]12` (stereo partly drawn): the inhibition result in [1], in [2], in [3], in assay [4] and in [5] was “Active” each time.
For the compound `CC1(C)CC[C@]2(C(=O)O)CC[C@]3(C)C(=CC[C@@H]4[C@@]5(C)C[C@@H](O)[C@H](O)[C@@](C)(CO)[C@@H]5CC[C@]43C)[C@@H]2C1` [ARJUNOLIC ACID], the MIC in [6] was 64 µg/mL; in assay [7], > 128 µg/mL; in [8], > 128 µg/mL; in [9], 64 µg/mL.
Consider `C[C@H]1[C@H](C)CC[C@]2(C(=O)O)CC[C@]3(C)C(=CC[C@@H]4[C@@]5(C)C[C@@H](O)[C@H](O)[C@@](C)(CO)[C@@H]5CC[C@]43C)[C@H]12` [ASIATIC ACID], for which the MIC in assay [6] was > 128 µg/mL; in assay [7], > 128 µg/mL; in [8], > 128 µg/mL; in assay [9], 128 µg/mL.
As for `CC(C)(O/N=C(\C(=O)N[C@@H]1C(=O)N2C(C(=O)[O-])=C(C[n+]3ccccc3)CS[C@H]12)c1csc(N)n1)C(=O)O` [CEFTAZIDIME], the MIC was determined as 10 µg/mL in assay [7] and 10 µg/mL (≈ 18.3 µM) in assay [8].
For the compound `C[C@H]1[C@H](C)CC[C@]2(C(=O)O)CC[C@]3(C)C(=CC[C@@H]4[C@@]5(C)C[C@@H](O)[C@H](O)C(C)(C)[C@@H]5CC[C@]43C)[C@H]12` [COROSOLIC ACID], the MIC in assay [6] is 32 µg/mL; in assay [7] it was > 128 µg/mL; in assay [8], > 128 µg/mL; in assay [9], 32 µg/mL.
In the case of `CC1(C)CC[C@]2(C(=O)O)CC[C@]3(C)C(=CC[C@@H]4[C@@]5(C)C[C@@H](O)[C@H](O)C(C)(C)[C@@H]5CC[C@]43C)[C@@H]2C1` [MASLINIC ACID], the MIC was 64 µg/mL in [6], > 128 µg/mL in assay [7], > 128 µg/mL in assay [8] and 16 µg/mL in assay [9].
Take `CC1(C)CC[C@]2(C(=O)O)CC[C@]3(C)C(=CC[C@@H]4[C@@]5(C)CC[C@H](O)C(C)(C)[C@@H]5CC[C@]43C)[C@@H]2C1` [OLEANOLIC_ACID]: the MIC in assay [6] was > 128 µg/mL; in assay [7], > 128 µg/mL; in [8], > 128 µg/mL; in assay [9], 16 µg/mL.
Turning to `C[C@H]1[C@H](C)CC[C@]2(C(=O)O)CC[C@]3(C)C(=CC[C@@H]4[C@@]5(C)CC[C@H](O)C(C)(C)[C@@H]5CC[C@]43C)[C@H]12` [URSOLIC ACID], the MIC is 128 µg/mL in assay [6], > 128 µg/mL in [7], > 128 µg/mL in [8] and 16 µg/mL in assay [9].
`CN[C@H](CC(C)C)C(=O)N[C@H]1C(=O)N[C@@H](CC(N)=O)C(=O)N[C@H]2C(=O)N[C@H]3C(=O)N[C@H](C(=O)N[C@H](C(=O)O)c4cc(O)cc(O)c4-c4cc3ccc4O)[C@H](O)c3ccc(c(Cl)c3)Oc3cc2cc(c3O[C@@H]2O[C@H](CO)[C@@H](O)[C@H](O)[C@H]2O[C@H]2C[C@](C)(N)[C@H](O)[C@H](C)O2)Oc2ccc(cc2Cl)[C@H]1O` [VANCOMYCIN]: the MIC in [6] and in assay [9] was 2.5 µg/mL each time.
